Source: ChEMBL document CHEMBL4665714 (Bioorg Med Chem Lett, 2020)
Activity calls are given as the source filed them. No cut-off for these calls is given here.

Key:
[1] = molecular target: Retinoid isomerohydrolase (Bos taurus, UniProt Q28175); experiment: (§1) Inhibition of RPE65 in bovine RPE microsomes assessed as reduction in 11-cis-retinol production using all-trans-retinol as substrate pre-incubated with enzyme for 5 mins followed by further incubation with all-trans-retinol for 1 hr by normal phase HPLC analysis; set-up: species or system Retina, Microsome
Chain of Retinoid isomerohydrolase (Q28175 whole entry): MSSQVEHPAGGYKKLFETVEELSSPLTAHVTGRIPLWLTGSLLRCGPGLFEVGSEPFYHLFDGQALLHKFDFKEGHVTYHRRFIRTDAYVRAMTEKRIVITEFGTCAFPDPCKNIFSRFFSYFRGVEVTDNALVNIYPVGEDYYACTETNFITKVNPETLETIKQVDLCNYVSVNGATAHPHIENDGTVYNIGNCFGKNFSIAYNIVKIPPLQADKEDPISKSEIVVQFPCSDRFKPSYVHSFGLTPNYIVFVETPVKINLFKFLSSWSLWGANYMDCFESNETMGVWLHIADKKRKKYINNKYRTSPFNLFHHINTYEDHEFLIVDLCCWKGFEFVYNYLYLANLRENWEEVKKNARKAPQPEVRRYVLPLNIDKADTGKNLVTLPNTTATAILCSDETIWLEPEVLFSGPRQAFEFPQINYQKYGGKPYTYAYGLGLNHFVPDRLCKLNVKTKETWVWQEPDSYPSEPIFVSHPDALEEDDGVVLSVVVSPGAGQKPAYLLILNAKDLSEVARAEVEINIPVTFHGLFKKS
Outline: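 All-trans-retinol added to the enzyme mixture and incubated 1 h at 37 °C. Quenched with methanol and extracted into hexane. Inhibition taken from the fall in 11-cis-retinol production.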

ARPE-19 [2] = experiment: Cytoprotective activity against human ARPE-19 cells assessed as reduction in all-trans-retinal induced cytotoxicity at 18 to 90 uM incubated for 6 hrs in presence of all-trans-retinal by CellTiter-Glo luminescent cell viability assay; format: functional, cell-based; settings: dose microM 18-90, time 6.0 hrs
[3] = molecular target: Retinoid isomerohydrolase (Bos taurus) (UniProt Q28175); experiment: as §1, with “Potency index, ratio of (R)-MB001 EC50 to test compound EC50 for inhibition” for “Inhibition”; settings: Retina, Microsome, time 65.0 min
Chain of Retinoid isomerohydrolase (Bos taurus) (Q28175 2-533 limits assumed): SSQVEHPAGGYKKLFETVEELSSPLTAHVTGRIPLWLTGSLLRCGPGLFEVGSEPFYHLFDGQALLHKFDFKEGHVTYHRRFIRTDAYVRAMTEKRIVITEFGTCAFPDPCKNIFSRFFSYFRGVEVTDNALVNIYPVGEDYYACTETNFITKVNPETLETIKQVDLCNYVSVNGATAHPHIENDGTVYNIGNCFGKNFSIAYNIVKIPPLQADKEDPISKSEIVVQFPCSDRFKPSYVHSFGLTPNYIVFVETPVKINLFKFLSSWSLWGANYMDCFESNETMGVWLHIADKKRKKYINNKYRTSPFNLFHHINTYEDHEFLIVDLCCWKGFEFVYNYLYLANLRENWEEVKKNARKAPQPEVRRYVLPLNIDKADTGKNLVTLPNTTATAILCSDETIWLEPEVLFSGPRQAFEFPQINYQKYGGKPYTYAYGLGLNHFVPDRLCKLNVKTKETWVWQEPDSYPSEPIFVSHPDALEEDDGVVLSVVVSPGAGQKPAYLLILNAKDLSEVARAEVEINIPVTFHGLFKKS

ARPE-19 [4] = experiment: Cytoprotective activity against human ARPE-19 cells assessed as reduction in all-trans-retinal induced cytotoxicity by measuring cell surveillance rate at 90 uM incubated for 6 hrs in presence of all-trans-retinal by CellTiter-Glo luminescent cell viability assay relative to control; format: functional
Outline: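 ARPE-19 (human RPE line) cells given test agent at 18, 45 or 90 μM together with all-trans-retinal 385 μM. Incubated 6 h at 37 °C, then viability read by CellTiter-Glo luminescence. Mean ±SE, n=3, t-test.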

| EC50 [1] [nM] | Ratio EC50 [3] | Structure (SMILES) | Activity (ARPE-19 [2]) | Activity (ARPE-19 [4]) [%] |
| --- | --- | --- | --- | --- |
| 196 |  | NCCC(O)c1cccc(OCC(CCCF)CCCF)c1 (stereo in doubt; 14) [listing 1 of 2 here] |  | 100 |
|  | 2 | NCCC(O)c1cccc(OCC(CCCF)CCCF)c1 (stereo in doubt; 14) [listing 2 of 2 here] | Active |  |

The remaining lines, values behind:

| Structure (SMILES) | EC50 [1] [nM] | Ratio EC50 [3] | Activity (ARPE-19 [2]) | Activity (ARPE-19 [4]) [%] |
| --- | --- | --- | --- | --- |
| CC1=C(COc2cccc([C@H](O)CCN)c2)C(C)(C)CCC1 | 323 |  | Active |  |
| NCCC(O)c1cccc(OCC(CCCF)CCCF)c1 (racemic) [listing 1 of 2 here] | 166 |  |  |  |
| NCCC(O)c1cccc(OCC(CCCF)CCCF)c1 (racemic) [listing 2 of 2 here] |  | 2 | Active |  |
